Most compounds without a hit are left out; they make up all but 4.6% or so of the library.
UCH37 DUB inh – inhibitors of human UCH37 deubiquitinase, primary screen, biochemical, Ub-AMC cleavage, fluorescence; purified proteasome/UCH37; inhibition, % (no concentration beside the values); 0.33% of 330,000 active; AID 588478, 2011;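 active = mean inhibition over replicate wells above about 20%, limit read from the data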;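 note: 0% = compound-free wells with enzyme and 100% = wells lacking proteasome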
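assay system = human UCH37 enzyme supplied as purified proteasome complex | amount = proteasome at 0.15 nM in the dispensed enzyme solution | schedule = 30 min compound-proteasome preincubation then 25 min substrate reaction, room temperature | measured by = fluorescence, ex 355 nm, em 460 nm | benchmarks = no-proteasome wells (full inhibition) and compound-free wells (no inhibition)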
HDAC3 inhib – HDAC3 deacetylase inhibitors, primary screen, biochemical, fluorescence, cell-free homogeneous; Histone deacetylase 3 (Homo sapiens), O15379; recombinant HDAC3, fluorogenic peptide/trypsin coupled; AID 2718, 2010; inhibition, % at 8.3 µM; 0.15% of 320,000 active; in the data active = inhibition above about 26%, passing the limit was not always enough; inconclusive = no clear call, values can overlap the other calls
Target sequence (O15379 whole entry, looked up): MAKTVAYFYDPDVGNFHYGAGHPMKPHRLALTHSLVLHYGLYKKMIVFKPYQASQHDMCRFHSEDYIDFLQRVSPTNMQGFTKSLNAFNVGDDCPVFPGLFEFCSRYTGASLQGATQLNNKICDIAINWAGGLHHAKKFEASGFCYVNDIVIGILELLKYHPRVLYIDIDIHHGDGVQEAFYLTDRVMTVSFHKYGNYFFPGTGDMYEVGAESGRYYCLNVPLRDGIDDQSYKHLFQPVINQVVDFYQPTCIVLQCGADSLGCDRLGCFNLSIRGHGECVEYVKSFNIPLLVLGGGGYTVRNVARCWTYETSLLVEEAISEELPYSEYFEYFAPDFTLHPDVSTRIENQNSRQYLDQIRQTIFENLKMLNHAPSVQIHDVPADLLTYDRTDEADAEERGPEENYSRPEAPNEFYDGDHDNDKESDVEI
Rtt109 HAT inh – inhibitors of C. albicans Rtt109/Vps75 HAT, primary screen, biochemical, ThioGlo CoA-SH fluorescence, plate reader | purified Rtt109/Vps75, 4 h | AID 540336, 2011 | 0.16% of 330,000 active | Histone acetyltransferase RTT109 (Candida albicans (strain SC5314 / ATCC MYA-2876)), … | inhibition, % at 34.9 µM;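 active = inhibition of at least 50% in every replicate; inconclusive = best replicate reaches 50% inhibition but some replicates fall short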
PfM18AAP inh – PfM18AAP inhibitors, malaria aminopeptidase, primary screen, biochemical, QFRET, recombinant enzyme; inhibition, % at 7.35 µM; H-Glu-NHMec fluorogenic cleavage; AID 1822, 2009; 1.2% of 290,000 active;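 active = inhibition above the campaign mean inhibition over all tested compounds plus 3 SD, cut at about 28% in these data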;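 note: 0% = plate median of test compound wells and 100% = 2 mM ZnCl2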
FAS TE block – FAS thioesterase domain inhibitors, primary screen, biochemical, fluorescence intensity, uHTS. 0.67% of 360,000 active. Fatty acid synthase (Homo sapiens), P49327. recombinant FAS-TE, OMFH fluorogenic substrate, fluorescence endpoint. AID 602261, 2012. inhibition, % at 15 µM;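 active = compounds whose normalised, plate-corrected inhibition of enzyme fluorescence in the single-dose primary screen is 50% or more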;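 note: 0% = DMSO with enzyme and 100% = substrate without enzyme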
ALR inh – inhibitors of human ALR sulfhydryl oxidase, primary screen, biochemical, H2O2 detection, HRP-luminol luminescence, single point | purified ALR, DTT oxidation | inhibition, % (concentration not given with the values) | 3.8% of 290,000 active | FAD-linked sulfhydryl oxidase ALR (Homo sapiens), P55789 | AID 485317, 2010;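 active = mean replicate inhibition above about 79%, with every replicate also reaching it, limit read from the data; inconclusive = only one of the two criteria met; inactive = mean below limit and not every replicate reaching it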
Target sequence (P55789 whole entry, looked up): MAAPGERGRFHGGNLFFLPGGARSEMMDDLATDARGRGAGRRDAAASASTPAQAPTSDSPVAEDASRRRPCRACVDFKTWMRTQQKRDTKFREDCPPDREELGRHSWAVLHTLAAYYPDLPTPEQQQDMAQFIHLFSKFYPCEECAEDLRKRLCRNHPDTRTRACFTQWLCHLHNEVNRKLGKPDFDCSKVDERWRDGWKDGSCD
Numbers without * were called inactive; i = inactive; ? = inconclusive; . = not tested or not shown; ! = not active in a repeat.

SMILES | UCH37 DUB inh | HDAC3 inhib | Rtt109 HAT inh | PfM18AAP inh | FAS TE block | ALR inh
Cn1cc([N+](=O)[O-])c(C(=O)NN=Cc2c[nH]c3ccccc23)n1 | 8 | . | . | . | . | .
COc1cccc(-c2nc(CS(=O)CC(=O)NC3CC3)c(C)o2)c1 (centres undefined) | 4 | -3 | 1 | 1 | -9 | 99*
CC(=NNc1ccccn1)c1ccc(OC(F)F)cc1 | 1 | . | . | . | . | .
CCOC(=O)c1c(N=CC2=C(O)CCCC2=O)sc2c1CCCC2 | -2 | . | . | . | . | .
O=c1c2ccccc2c2ccccc2c(=O)n1CC1CCCO1 (centres undefined) | -1 | 11 | -21 | 6 | 1 | 99*
COc1cc(/C=C/C(=O)OCC(=O)NCc2ccc(F)cc2)ccc1O | -7 | 1 | 7 | . | -4 | .
Cc1ccc(-c2ccc(CCC(=O)O)n2-c2ccc(C(=O)O)cc2)cc1 | . | -9 | . | 21 | -9 | 97*
Cc1ccc2occ(C=NO)c(=O)c2c1 | 1 | . | . | . | . | .
CCOc1ccccc1C=NNc1cc(C)nc2ccc(C)cc12 | -31 | . | . | . | . | .
COc1ccc(-c2nc(CS(=O)CC(=O)NC3CCCCCC3)c(C)o2)cc1 (centres undefined) | 1 | 12 | -1 | 1 | 0 | 98*
Cn1ncc(C#N)c1N=CN1CCCCC1 | 1 | . | . | . | . | .
CCOc1ccc(NC(=O)CSc2nc3c(c(=O)n2C)SC(C)C3)cc1 (centres undefined) | 6 | 12 | -29 | -3 | 3 | 98*
O=C(NNC(=S)Nc1ccccc1)c1ccc(O)cc1 | 4 | -1 | -4 | 23 | -5 | 99*
CCN(CC)c1ccc(NC(=O)CSc2nnc3nc(C)cc(C)n23)cc1 | 1 | 4 | -5 | 9 | -7 | 99*
O=[N+]([O-])c1ccccc1N=Nc1ccc(O)cc1O | 21* | . | . | . | 0 | .
Cc1cc(NCCCn2ccnc2)n2nc(-c3ccc(Cl)cc3)cc2n1 | 2 | 5 | 22 | 0 | -4 | 97*
O=C(CSc1nccc(=O)[nH]1)Nc1cccc(S(=O)(=O)N2CCOCC2)c1 | 5 | 7 | -9 | -2 | -6 | -23
CCOC(=O)c1ccc(-c2c(-c3cc(OC)c(OC)c(OC)c3)noc2C)cc1F | 3 | 5 | -7 | 6 | 19 | -2
CCn1c(CNc2ccc(Cl)cc2)nnc1SCCN1CCCCC1 | -6 | -7 | -2 | -1 | -10 | 98*
C/C(CCC(=O)O)=N/Nc1ccc([N+](=O)[O-])cc1[N+](=O)[O-] | . | 8 | 37 | 8 | 0 | -2
N#Cc1ccc(C2=NC(C(F)(F)F)(C(F)(F)F)c3c(n(Cc4ccco4)c(=O)[nH]c3=O)N2)cc1 | 3 | 5 | 6 | -3 | 2 | 96*
Cc1ccc(-n2c(SCC(=O)NN=Cc3ccc(C)s3)nnc2-c2ccccc2)cc1 | 2 | . | . | . | . | .
O=c1[nH]c2ccc(NC(=S)Nc3ccc(Cl)cc3)cc2[nH]1 | 0 | 3 | -2 | -20 | 5 | -4
COc1ccc2nc(C)cc(N/N=C/c3ccccc3)c2c1 | . | -1 | ? | . | -2 | -1
CN(C)N=Cc1ccc(Sc2ccc([N+](=O)[O-])cc2[N+](=O)[O-])o1 | 3 | . | . | . | . | .
SMILES | UCH37 DUB inh | HDAC3 inhib | Rtt109 HAT inh | PfM18AAP inh | FAS TE block | ALR inh
O=C1OCCN1C(=O)[C@H]1[C@H](c2ccc(F)cc2)C(c2ccccc2)=NN1c1ccccc1 | -80 | . | -3 | . | 31 | .
CC1(C)CC(Nc2ccc(Nc3ccccc3)cc2)CC(C)(C)N1 | . | 3 | -10 | 3 | 0 | 99*
O=C1Nc2ccccc2C1=Nc1sc2c(c1C(=O)Nc1ccccc1)CCCC2 | 5 | . | . | . | . | .
CCOc1ccc(C(=O)NC(=S)N(Cc2ccccc2)Cc2ccccc2)cc1 | 5 | -10 | -2 | 1 | 26 | -24
COc1cccc(C=NNc2nccnc2Cl)c1O | 10 | . | . | . | . | .
Cc1ccc(/C=C/C2=NN(C)C(=O)CC2)cc1 | 21* | 0 | -11 | -3 | -6 | -10
CC(C)c1ccc(OCC(=O)Nc2cccc(C(=O)Nc3ccccc3C(=O)O)c2)cc1 | 4 | 5 | -1 | -15 | 23 | 98*
COc1cc(/C=N/O)cc(Br)c1OC | . | 1 | 1 | 2 | -4 | 90*
CCC(=O)Nc1ccc2c(c1)ncn2-c1ccccc1 | 4 | 4 | -2 | -14 | -9 | -11
COc1cccc2c(NN=Cc3ccccc3)cc(C)nc12 | -14 | . | . | . | . | .
Cc1ccc(NC(=O)CSc2nccc(=O)[nH]2)c(S(=O)(=O)N2CCOCC2)c1 | 1 | -16 | 10 | 7 | -6 | 98*
COc1ccc(C(=O)NN=C(C)c2cccc(NC(=O)c3ccccc3F)c2)cc1 | 4 | . | . | . | . | .
O=c1[nH]c(-[n+]2ccccc2)c(/C=N/NC([S-])=Nc2ccccc2)s1 | . | 7 | -6 | 28 | -6 | 21
c1ccc(N2CCN(c3ncccn3)CC2)cc1 | 1 | 3 | 19 | -3 | -3 | 98*
CCNc1nc(NCC)n2c(SCC(=O)Nc3ccc(Br)cc3F)nnc2n1 | 1 | -1 | 5 | . | 3 | 98*
CCOc1ccc(C(=O)NN=Cc2c(C)[nH]c(=O)[nH]c2=O)cc1 | -91 | . | . | . | . | .
O=C(NCc1cccnc1)c1sc2cc(Cl)ccc2c1Cl | 3 | 4 | 3 | 0 | 4 | 10
CCn1c(SCC(=O)NN=C/C=C\c2ccccc2[N+](=O)[O-])nnc1-c1ccccc1 | 6 | . | . | . | . | .
Cc1ccccc1CSc1nc2[nH]ncc2c(=O)[nH]1 | 4 | -3 | 0 | 31* | -14 | 38
CC(=O)NCCCc1c[nH]c2ccc(Cl)cc12 | 4 | -7 | 0 | 0 | -5 | 98*
Cc1cc(N/N=C/c2ccco2)c2ccccc2n1 | . | -3 | -2 | -1 | -2 | 77*
N#C/C(=C\c1cc2ccccc2nc1N1CCCCC1)C(N)=O | 1 | 3 | 6 | 8 | 11 | 93*
CN(C)c1ccc(N=Cc2ccco2)cc1 | 4 | -4 | 0 | 14 | -13 | 94*
COc1cc(C=NNS(=O)(=O)c2ccccc2)c(OC)c(OC)c1 | 3 | . | . | . | . | .
CNC(=O)c1c(NC(=O)c2ccc(S(=O)(=O)N3CCCC3)cc2)sc2c1CCN(C(C)C)C2 | . | 7 | . | 32* | . | 0

Source: PubChem BioAssay
